Source: ChEMBL document CHEMBL3259729, “Optimizing the Physicochemical Properties of Raf/MEK Inhibitors by Nitrogen Scanning” (ACS Med Chem Lett, 2014)
Values after ≈ are worked out from the molar mass of the structure shown.

Assays:
[1] = AUC in BALB-nu/nu mouse at 100 mg/kg, po measured after 24 hrs by LC-MS/MS analysis; type: ADME, organism-based; design: time < 24 hr, dose 100 mg/kg, route oral; conditions: plasma
Summary of the method: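 Mice dosed orally at 100 mg/kg as a solution in 5% DMSO, 5% Cremophor EL, 15% PEG400, 15% 2-hydroxypropyl-β-cyclodextrin and 60% water.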

[2] = target: Dual specificity mitogen-activated protein kinase kinase 1 (Homo sapiens, UniProt Q02750, S218E/S222E); assay: Inhibition of constitutively active MEK1 S218E,S222E mutant (unknown origin) assessed as MAP kinase 2/Erk2-mediated FAM-Erktide phosphorylation using MAP kinase 2/Erk2 as substrate preincubated for 30 mins by IMAP fluorescence polarization assay
Dual specificity mitogen-activated protein kinase kinase 1, sequence (Q02750 whole entry S218E/S222E): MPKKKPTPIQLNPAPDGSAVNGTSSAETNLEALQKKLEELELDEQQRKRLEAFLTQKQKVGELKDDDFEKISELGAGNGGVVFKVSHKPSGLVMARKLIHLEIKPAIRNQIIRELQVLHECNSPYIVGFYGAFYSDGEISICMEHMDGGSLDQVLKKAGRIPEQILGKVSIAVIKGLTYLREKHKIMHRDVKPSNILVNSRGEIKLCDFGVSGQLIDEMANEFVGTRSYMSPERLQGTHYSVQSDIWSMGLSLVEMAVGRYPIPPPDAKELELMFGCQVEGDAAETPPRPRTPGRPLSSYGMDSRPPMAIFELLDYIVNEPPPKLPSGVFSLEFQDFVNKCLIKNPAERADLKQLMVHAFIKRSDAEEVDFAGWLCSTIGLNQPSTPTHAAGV

[3] = test system: HT-29; assay: Inhibition of human HT-29 cell growth; type: functional, cell-based
[4] = Intrinsic clearance in human liver microsomes at 5 uM by LC/MS/MS analysis; type: ADME; conditions: read-out: CLH
[5] = Membrane permeability of the compound at pH 6.5 by PAMPA PSR4p assay; type: physicochemical; conditions: read-out: permeability
[6] = target: T1, Cytochrome P450 2C9 (Homo sapiens, UniProt P11712); assay: Inhibition of CYP2C9 in human liver microsomes using diclofenac as substrate measured after 30 mins preincubation by LC-MS/MS analysis in absence of NADPH; type: ADME
T1 sequence (P11712 whole entry): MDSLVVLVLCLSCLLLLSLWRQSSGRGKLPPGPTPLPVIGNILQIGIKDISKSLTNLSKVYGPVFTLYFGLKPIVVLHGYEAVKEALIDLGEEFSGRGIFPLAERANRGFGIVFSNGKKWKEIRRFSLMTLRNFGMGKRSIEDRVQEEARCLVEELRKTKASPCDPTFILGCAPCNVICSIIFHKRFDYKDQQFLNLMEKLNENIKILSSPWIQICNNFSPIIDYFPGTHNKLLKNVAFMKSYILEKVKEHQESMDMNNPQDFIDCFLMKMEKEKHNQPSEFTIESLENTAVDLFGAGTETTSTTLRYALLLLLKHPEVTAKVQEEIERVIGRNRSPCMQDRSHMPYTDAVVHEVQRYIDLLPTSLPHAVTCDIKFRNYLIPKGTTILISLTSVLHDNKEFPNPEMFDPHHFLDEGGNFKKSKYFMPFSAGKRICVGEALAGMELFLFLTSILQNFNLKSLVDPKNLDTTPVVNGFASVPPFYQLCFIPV
Summary of the method: (§1)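 The IC50 is determined after a 30 min preincubation without NADPH.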

[7] = target: T1, Cytochrome P450 2C9; assay: Inhibition of CYP2C9 in human liver microsomes using diclofenac as substrate measured after 30 mins preincubation by LC-MS/MS analysis in presence of NADPH; type: ADME
Summary of the method: (§2)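 The IC50 is determined after a 30 min preincubation with NADPH.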

[8] = target: T2, Cytochrome P450 3A4 (Homo sapiens, UniProt P08684); assay: Inhibition of CYP3A4 in human liver microsomes using midazolam as substrate measured after 30 mins preincubation by LC-MS/MS analysis in absence of NADPH; type: ADME; summary of the method: as §1
T2 sequence (P08684 whole entry): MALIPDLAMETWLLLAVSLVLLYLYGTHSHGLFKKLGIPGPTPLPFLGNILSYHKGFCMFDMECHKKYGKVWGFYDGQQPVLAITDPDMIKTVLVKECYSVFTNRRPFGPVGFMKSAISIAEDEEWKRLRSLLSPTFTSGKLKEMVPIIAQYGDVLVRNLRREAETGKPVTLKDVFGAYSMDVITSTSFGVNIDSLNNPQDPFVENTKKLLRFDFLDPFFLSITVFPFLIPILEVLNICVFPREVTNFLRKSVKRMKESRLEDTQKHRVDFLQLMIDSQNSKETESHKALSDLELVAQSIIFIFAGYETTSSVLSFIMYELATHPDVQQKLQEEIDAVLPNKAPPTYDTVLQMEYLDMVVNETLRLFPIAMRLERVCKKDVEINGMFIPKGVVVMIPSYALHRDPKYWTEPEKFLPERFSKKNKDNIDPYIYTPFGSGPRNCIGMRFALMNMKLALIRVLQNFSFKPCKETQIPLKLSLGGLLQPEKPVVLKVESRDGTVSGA

[9] = target: T2, Cytochrome P450 3A4; assay: Inhibition of CYP3A4 in human liver microsomes using midazolam as substrate measured after 30 mins preincubation by LC-MS/MS analysis in presence of NADPH; type: ADME; summary of the method: as §2
[10] = Bioavailability in BALB-nu/nu mouse at 2.5 mg/kg, iv and 5 mg/kg, po by LC-MS/MS analysis; type: ADME, organism-based; conditions: in vivo
[11] = Clearance in BALB-nu/nu mouse at 2.5 mg/kg, iv and 5 mg/kg, po by LC-MS/MS analysis; type: ADME, organism-based; conditions: in vivo
[12] = Bioavailability in Crlj:CD rat at 2.5 mg/kg, iv and 5 mg/kg, po by LC-MS/MS analysis; type: ADME, organism-based; conditions: in vivo
[13] = Clearance in Crlj:CD rat at 2.5 mg/kg, iv and 5 mg/kg, po by LC-MS/MS analysis; type: ADME, organism-based; conditions: in vivo
[14] = Bioavailability in cynomolgus monkey at 2.5 mg/kg, iv and 5 mg/kg, po by LC-MS/MS analysis; type: ADME, organism-based, Macaca fascicularis; conditions: in vivo
[15] = Clearance in cynomolgus monkey at 2.5 mg/kg, iv and 5 mg/kg, po by LC-MS/MS analysis; type: ADME, organism-based, Macaca fascicularis; conditions: in vivo
[16] = test system: C32; assay: Antitumor activity against human C32 cells xenografted in po dosed BALB-nu/nu mouse assessed as tumor growth inhibition administered qd for 11 days; type: functional; conditions: for ED50: Mus musculus, C32, po, 264 h
Summary of the method: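 C32 cells implanted subcutaneously in the right flank of BALB-nu/nu mice, with tumors established before treatment. Compound given orally once daily for 11 days (day 0 to day 10). Tumor size measured twice per week. Values are mean SD, n = 4.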

[17] = test system: Mus musculus; assay: Toxicity in po dosed BALB-nu/nu mouse xenografted with human C32 cells assessed as body weight administered qd for 11 days; type: organism-based; conditions: in vivo, 264 h
[18] = test system: Mus musculus; assay: Toxicity in po dosed BALB-nu/nu mouse xenografted with human C32 cells assessed as adverse clinical signs administered qd for 11 days; type: organism-based; conditions: in vivo, 264 h
[19] = Saturated solubility of the compound in fasted state simulated intestinal fluid after 24 hrs by shaking flask method; type: ADME; conditions: fasted state simulated intestinal fluid (FaSSIF)
Summary of the method: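 Free crystalline form equilibrated for 24 h in FaSSIF, and the saturated concentration was reported.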

[20] = Dissociation constant, pKa of the compound at 10 mM by spectroscopic titration analysis; type: physicochemical
[21] = test system: C32; assay: Growth inhibition of human C32 cells harboring B-Raf V600E mutant
[22] = test system: HCT-116; assay: Inhibition of human HCT116 cell growth after 96 hrs by counting kit-8 analysis; type: functional, cell-based; conditions: HCT-116, 96 h
[23] = target: RAF proto-oncogene serine/threonine-protein kinase (Homo sapiens, UniProt P04049); assay: Inhibition of truncated active C-Raf (unknown origin) assessed as MEK1 phosphorylation using inactive MEK1 K97R as substrate after 45 mins
RAF proto-oncogene serine/threonine-protein kinase, sequence (P04049 whole entry, the tested form may be a part): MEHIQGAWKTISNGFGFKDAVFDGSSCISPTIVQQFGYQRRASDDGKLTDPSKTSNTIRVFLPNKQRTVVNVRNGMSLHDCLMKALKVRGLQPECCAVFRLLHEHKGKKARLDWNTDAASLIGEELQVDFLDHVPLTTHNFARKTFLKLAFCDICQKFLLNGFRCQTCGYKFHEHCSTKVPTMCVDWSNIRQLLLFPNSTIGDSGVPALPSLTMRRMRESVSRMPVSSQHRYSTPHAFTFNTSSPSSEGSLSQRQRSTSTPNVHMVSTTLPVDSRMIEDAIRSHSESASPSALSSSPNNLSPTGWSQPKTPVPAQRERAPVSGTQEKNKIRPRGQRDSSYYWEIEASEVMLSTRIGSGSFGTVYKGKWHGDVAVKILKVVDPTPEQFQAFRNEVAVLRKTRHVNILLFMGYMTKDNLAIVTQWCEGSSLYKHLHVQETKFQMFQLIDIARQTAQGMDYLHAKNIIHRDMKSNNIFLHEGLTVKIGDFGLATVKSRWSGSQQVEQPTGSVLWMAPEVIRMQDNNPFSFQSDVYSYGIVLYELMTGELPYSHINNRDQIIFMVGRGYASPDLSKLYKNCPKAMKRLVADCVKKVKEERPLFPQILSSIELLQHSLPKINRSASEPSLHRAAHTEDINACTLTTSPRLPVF

[24] = Solubility of the compound in fasted state simulated intestinal fluid by LYSA method; type: ADME; conditions: fasted state simulated intestinal fluid (FaSSIF)
[25] = Supersaturated solubility of the compound in fasted state simulated intestinal fluid after 4 hrs by miniscale dissolution test; type: ADME; conditions: fasted state simulated intestinal fluid (FaSSIF)

Row | Structure (SMILES) | AUC at 24 h [1] | IC50 [2] | IC50 [3] | microsomal CLint at 5 µM [4] | IC50 [22] | IC50 [23] | solubility [24] | other results
1 | CNS(=O)(=O)[N-]c1cccc(Cc2c(C)c3ccc(OC(=O)N(C)C)cc3oc2=O)c1.[Na+] | 78 µM·h |  |  |  |  |  |  | 
2 | CNS(=O)(=O)Nc1cccc(Cc2c(C)c3cc(C)c(OC(=O)N(C)C)cc3oc2=O)c1 | 18 µM·h | 29 nM | 8 nM | 17 µL/min/mg |  |  |  | Papp [5]: 4 ×10⁻⁶ cm/s
3 | CNS(=O)(=O)Nc1cccc(Cc2c(C)c3ccc(OC(=O)N(C)C)cc3oc2=O)c1 |  | 110 nM | 9 nM | 20 µL/min/mg |  |  |  | IC50 [6]: 29000 nM; IC50 [7]: 96000 nM; IC50 [8]: 13000 nM; IC50 [9]: 5600 nM
4 | CNS(=O)(=O)Nc1cccc(Cc2c(C)c3ccc(Oc4ncccn4)cc3oc2=O)c1F | 425 µM·h | 97 nM |  | 6.7 µL/min/mg |  |  |  | IC50 [6]: 19000 nM; IC50 [7]: 19000 nM; IC50 [8]: 26000 nM; IC50 [9]: 11000 nM; bioavailability [10]: 75%; clearance [11]: 6.8 mL/min/kg; bioavailability [12]: 84%; clearance [13]: 6.6 mL/min/kg; bioavailability [14]: 59%; clearance [15]: 0.9 mL/min/kg; TGI [16]: 96%; ED50 [16]: 1.44 mg/kg; Activity [17]: Non-toxic; Activity [18]: Non-toxic; solubility thermodynamic at 24 h [19]: 5.5 µg/mL (≈ 11.7 µM); pKa at 10000 µM [20]: 8.86; IC50 [21]: 57 nM
5 | CNS(=O)(=O)Nc1cccc(Cc2c(C)c3ccc(OC(=O)N(C)C)nc3oc2=O)c1 |  | 440 nM | 600 nM | 3 µL/min/mg | 1100 nM | 2500 nM | 43 µg/mL (≈ 96.3 µM) | Papp [5]: 3 ×10⁻⁶ cm/s
6 | CNS(=O)(=O)Nc1cccc(Cc2c(C)c3ccc(OC(=O)N(C)C)cc3oc2=O)n1 | 314 µM·h | 110 nM | 73 nM | 7 µL/min/mg | 270 nM | 70 nM | 320 µg/mL (≈ 717 µM) | Papp [5]: 6 ×10⁻⁶ cm/s
7 | CNS(=O)(=O)Nc1cc(Cc2c(C)c3ccc(OC(=O)N(C)C)cc3oc2=O)ccn1 | 134 µM·h | 99 nM | 25 nM | 6 µL/min/mg | 32 nM | 32 nM | 55 µg/mL (≈ 123 µM) | Papp [5]: 7 ×10⁻⁶ cm/s; IC50 [6]: > 100000 nM; IC50 [7]: > 100000 nM; IC50 [8]: > 100000 nM; IC50 [9]: > 100000 nM
8 | CNS(=O)(=O)Nc1cncc(Cc2c(C)c3ccc(OC(=O)N(C)C)cc3oc2=O)c1 |  | > 50000 nM | > 10000 nM |  | > 10000 nM | > 50000 nM | 240 µg/mL (≈ 538 µM) | 
9 | CNS(=O)(=O)Nc1ccnc(Cc2c(C)c3cc(C)c(OC(=O)N(C)C)cc3oc2=O)c1 |  | 37000 nM | 5700 nM |  | > 10000 nM | 27000 nM | 425 µg/mL (≈ 923 µM) | 
10 | CNS(=O)(=O)Nc1nccc(Cc2c(C)c3ccc(Oc4ccccc4)cc3oc2=O)c1F |  | 76 nM |  |  | 110 nM | 21 nM |  | 
11 | CNS(=O)(=O)Nc1nccc(Cc2c(C)c3ccc(Oc4ccccn4)cc3oc2=O)c1F |  | 190 nM |  |  | 45 nM | 81 nM |  | 
12 | CNS(=O)(=O)Nc1nccc(Cc2c(C)c3ccc(Oc4cnccn4)cc3oc2=O)c1F |  | 650 nM |  |  | 900 nM | 56 nM |  | 
13 | CNS(=O)(=O)Nc1cccc(Nc2c(C)c3ccc(Oc4ncccn4)cc3oc2=O)c1 |  | > 50000 nM |  |  | > 10000 nM | > 50000 nM |  | 
14 | CNS(=O)(=O)[N-]c1cccc(Cc2c(C)c3ccc(Oc4ncccn4)cc3oc2=O)c1F.[K+] |  |  |  |  |  |  |  | solubility at 4 h [25]: 12 µg/mL
15 | CNS(=O)(=O)[N-]c1nccc(Cc2c(C)c3ccc(Oc4ncccn4)cc3oc2=O)c1F.[K+] [AVUTOMETINIB POTASSIUM] |  |  |  |  |  |  |  | solubility at 4 h [25]: 57 µg/mL
16 | CNS(=O)(=O)Nc1nccc(Cc2c(C)c3ccc(Oc4ncccn4)cc3oc2=O)c1F [AVUTOMETINIB] | 2830 µM·h |  |  | 0.5 µL/min/mg | 40 nM | 56 nM | 159 µg/mL (≈ 337 µM) | IC50 [6]: 12000 nM; IC50 [7]: 60000 nM; IC50 [8]: > 100000 nM; IC50 [9]: > 100000 nM; bioavailability [10]: 93%; clearance [11]: 1.1 mL/min/kg; bioavailability [12]: 66%; clearance [13]: 0.7 mL/min/kg; bioavailability [14]: 82%; clearance [15]: 0.1 mL/min/kg; TGI [16]: 118%; ED50 [16]: 0.09 mg/kg; Activity [17]: Non-toxic; Activity [18]: Non-toxic; solubility thermodynamic at 24 h [19]: 2.7 µg/mL (≈ 5.73 µM); pKa at 10000 µM [20]: 7.02; IC50 [21]: 47 nM
